Assay outcomes (PubChem)
CHOP inhibitor: inhibitors of CHOP promoter induction, primary screen, cell-based, unfolded protein response, luciferase reporter; inhibition, % at 10 µM; CHO-K1 CHOP-promoter luciferase, tunicamycin-induced, 15-18 h; 3.8% of 220,000 active;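 active means compounds that reduced the stress-induced luciferase reporter signal by more than about 70% of percent inhibition, limit read from the data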;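 further: 0% = tunicamycin plus vehicle and 100% = wells without tunicamycin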
Jurkat NFkB inh: inhibitors of induced NF-kB luciferase reporter, primary screen, TCR NF-kB activation inhibitor project, cell-based, luminescence, uHTS | Jurkat, PMA/ionomycin-induced NF-kB luciferase reporter | inhibition, % at 4 µM | 0.53% of 330,000 active; in the data active means inhibition above about 50%
XBP1 UPR activ: activators of adaptive XBP1 UPR arm, primary screen, cell-based, CHO-XBP1 luciferase reporter, luminescence, uHTS; IRE1-XBP1 UPR activation; percent of tunicamycin response, DMSO as zero; activation, % at 20 µM; 0.33% of 330,000 active; AID 463104, 2010;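 active means versus positive control, 20 µM dose yields 30% or more activation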;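 further: 100% = tunicamycin at 10 µg/mL and 0% = DMSO only wells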
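Material: CHO-XBP1 cells stably carrying IRE1-XBP1-driven luciferase reporter | Medium: F12 with 10% serum | Compound dosing: 20 µM single concentration, DMSO 1% | Incubation: Overnight seeding at 37 °C, 6 h compound treatment at 37 °C | Detection: Steady-Glo luminescence read | Read-out basis: % activation of reporter signal versus tunicamycin and DMSO controls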
UPR CHOP act: activators of apoptotic CHOP UPR arm, primary screen, cell-based, CHO-CHOP luciferase reporter, luminescence, uHTS. AID 449763, 2010. activation, % at 10 µM. UPR activation; percent of tunicamycin response over DMSO baseline. 0.34% of 330,000 active;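 active means at 10 µM dose, activation of 40% or more, normalized to positive control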;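 further: 100% = tunicamycin at 10 µg/mL and 0% = DMSO alone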
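Material: CHO-CHOP cells, stable luciferase reporter of PERK-eIF2a-CHOP signalling; quantity: 500 reporter cells seeded per well; buffer or medium: F12 medium containing 10% fetal bovine serum; compound: one dose, 10 µM in 0.5% DMSO; incubation: 6 h compound treatment, 37 °C; measured by: Steady-Glo luciferase luminescence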
697 NFkB inh: inhibitors of PMA/ionomycin-induced NF-kB reporter, 697 cells, primary screen, B-cell NF-kB inhibitor project, cell-based, luminescence, uHTS; 697 B-cell NF-kB luciferase reporter, 16 h; inhibition, % at 4 µM; 0.33% of 330,000 active; AID 435022, 2010; in the data active means inhibition above about 35%
Jurkat NFkB conf: PMA/ionomycin-induced NF-kB reporter inhibitors, Jurkat retest, confirmation, T-cell NF-kB inhibitor project, cell-based, luminescence, single concentration | Jurkat NF-kB luciferase, 16 h | shares compounds with Jurkat NFkB inh | inhibition, % at 4 µM | 27% of 2,700 active;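 active means inhibition reaching about 45% at 4 µM in either replicate, limit read from the data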;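 further: plate controls were PMA/ionomycin stimulated DMSO wells for no effect and unstimulated DMSO wells for full effect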
Active calls of the source: *; x = no result shown. Shown is part of a subset that was picked to be rich in hits.

SMILES	CHOP inhibitor	Jurkat NFkB inh	XBP1 UPR activ	UPR CHOP act	697 NFkB inh	Jurkat NFkB conf
N[C@H](CCC(=O)NCS(=O)(=O)O)C(=O)O	2	x	x	x	x	x
CN(C)Cc1ccc(-c2nc3cccc4c3n2CCNC4=O)cc1	x	57*	-1	-3	-11	7
CN(C1CCCC1)C1CCN(C(=S)Nc2cc(F)cc(F)c2)CC1	-2	-17	0	2	14	x
O=C(NCc1ccccc1)c1c(Cl)nc(Cl)c(Cl)c1Cl	x	51*	3	4	6	13
O=C(Nc1ccc(-c2nc3ccccc3s2)c(OC(=O)c2ccccc2)c1)c1ccccc1	-23	-167	4	7	-171	-113
CCOC(=O)c1cc(CC)sc1NC(=O)CCC(=O)O	-11	-8	-2	-1	11	x
O=C(COc1ccccc1)Nc1ccc(-c2nnc(-c3ccco3)o2)cc1	-22	-62	1	3	-84	x
O=C1Nc2ccccc2/C1=C/c1ccccc1F	x	-6	7	5	-6	x
Cc1cc(C)nc(/N=C(\N)Nc2cccc(OCc3ccccc3)c2)n1	32	70*	6	3	-40	22
CCOC(=O)c1ccc(NC(=O)Nc2ccon2)cc1	-6	58*	22	4	-7	34
COc1cc(OC)c(/C=C2\C(=O)Nc3ccccc32)c(OC)c1	x	56*	-1	-2	-10	54*
Cc1cc2c(cc1C)C(c1ccccc1OC(C)C)CC(=O)N2 (configuration not stated)	x	52*	-4	1	-76	36
CCCOc1ccc(/C=N/Nc2ccccn2)cc1OC	19	-172	5	3	-120	-29
COc1ccc(Nc2nc(N)c(C(=O)c3ccc(OC)cc3)s2)cc1	x	50	3	0	-61	14
O=C(N/N=C/c1ccc(F)cc1)c1ccc(OCc2ccccc2)cc1	-7	-4	-1	0	16	x
CC(=O)O[C@H]1C(=O)[C@@]2(C)[C@H]([C@H](OC(=O)c3ccccc3)[C@]3(O)C[C@H](OC(=O)[C@H](O)C(NC(=O)c4ccccc4)c4ccccc4)C(C)=C1C3(C)C)[C@]1(OC(C)=O)CO[C@@H]1C[C@@H]2O (some centres not stated)	24	59*	3	2	-27	60*
Cc1ccc(C(=O)O)cc1NS(=O)(=O)c1ccc2ccccc2c1	x	-8	-4	-1	-8	x
CCOC(=O)Cn1nc(C)c(NC(=O)c2ccc([N+](=O)[O-])c(C)c2)c1C	4	8	-1	3	14	x
CCOc1ccc2nc(N3CCCCCC3)sc2c1	13	-234	0	0	-236	-148
COc1ccc2c(c1OC)C(=O)N1c3ccccc3C(=O)N(c3ccccc3)C21 (configuration not stated)	39	54*	-1	2	28	6
C#CCN1C(=O)S/C(=C/C=C/c2ccc(N(C)C)cc2)C1=O	35	x	x	x	x	x
COc1ccc([N+](=O)[O-])cc1Nc1c2ccccc2nc2ccccc12	x	59*	8	2	-37	41
CC(C)NC(=S)N/N=C/c1cccs1	19	9	2	5	3	x
CN1CCN(C2=C(NS(=O)(=O)c3cccs3)C(=O)c3ccccc3C2=O)CC1	-38	31	-1	4	11	x
O=C(c1ccccc1)c1cnc(Nc2ccccc2Cl)s1	62	-156	5	1	-149	-72
SMILES	CHOP inhibitor	Jurkat NFkB inh	XBP1 UPR activ	UPR CHOP act	697 NFkB inh	Jurkat NFkB conf
CCOC(=O)N1CCN(c2c(NCc3ccc(F)cc3)c(=O)c2=O)CC1	-19	61*	-1	-1	-9	23
Cc1ccc(NC(=O)Nc2ccnc(-c3cccnc3)n2)cc1	15	62*	3	9	-14	47*
Cc1ccc(S(=O)(=O)Cc2ccc(C(=O)N3CCN(c4cccc(C)c4C)CC3)o2)cc1	x	58*	4	-1	-33	52*
COc1ccc(C(=O)/C=C2/c3ccccc3CC(C)(C)N2C)cc1	1	61*	8	0	-48	-9
CCOc1ccc(N(CC(=O)Nc2ccccc2OCC)S(=O)(=O)c2c(C)noc2C)cc1	x	57*	18	1	-25	62*
COCCNC(=O)/C(C#N)=C/c1c(N2CCN(C)CC2)nc2ccccn2c1=O	x	-11	4	-2	1	x
O=C(c1ccc(Br)cc1)c1cc([N+](=O)[O-])ccc1N1CCOCC1	14	72*	4	-2	-43	51*
O=C(Nc1ccccc1)c1ccc(CN2CCc3ccccc3C2)cc1	-31	13	3	4	-6	x
COc1ccc(C(C)C)cc1S(=O)(=O)NC1CCCC1	x	-5	-6	1	3	x
CSc1ccc(S(=O)(=O)NCC(=O)OCC(=O)N(C)Cc2ccccc2)cc1[N+](=O)[O-]	x	5	-3	-2	9	x
Cc1cn([C@H]2C[C@@H](N=[N+]=[N-])[C@@H](CO)O2)c(=O)[nH]c1=O	4	x	x	x	x	x
Cc1cc(Br)ccc1NC(=O)CNC(=O)CN(C)Cc1nc2ccccc2c(=O)[nH]1	30	-3	-2	-2	4	x
CCN(C(=O)COC(=O)/C=C/c1cccc([N+](=O)[O-])c1)c1c(N)n(Cc2ccccc2)c(=O)[nH]c1=O	x	-6	-3	0	13	x
O=c1cc(CSc2nnc(COc3ccccc3Cl)o2)nc2sccn12	31	11	-1	1	-8	x
Cc1nc2nc(NC(=O)c3ccco3)nn2c(C)c1Cl	x	-41	-4	2	-32	x
COc1ccc(CNC[C@H]2O[C@@H](n3cnc4c(N)ncnc43)[C@H](O)[C@@H]2O)cc1OC	x	2	-1	-2	2	x
CCN(CC)S(=O)(=O)c1ccc(N/N=C/c2cc(OC)ccc2O)nc1	63	52*	-1	-1	-57	-3
COc1cc(C(=O)Nc2ccc3c(c2)ncn3C)cc(OC)c1OC	x	52*	3	0	-53	37
COC(=O)c1ccccc1NC(=O)c1sc(Cl)nc1C	x	3	-2	1	-15	x
COc1cc(-c2nc(-c3ccccc3)c(-c3cccs3)[nH]2)cc(OC)c1OC	-18	-1	2	4	18	x
NS(=O)(=O)c1cccc(Nc2nc3ccccc3nc2NS(=O)(=O)c2ccc(Cl)cc2)c1	x	-5	1	1	2	x
COc1cc(NS(=O)(=O)c2ccc(NC(=S)NC(=O)COc3ccccc3OC)cc2)nc(OC)n1	-3	6	-4	-2	15	x
COc1ccccc1C(=O)N1CCN(c2cccc(Cl)c2)CC1	x	56*	1	-1	-35	33
Brc1ccc(-c2nc3ccccc3s2)s1	55	-164	-4	0	-170	-102
